Data taken from ChEMBL document CHEMBL1126270, “Synthesis of 3-[(2,3-dihydro-1,1,3-trioxo-1,2-benzisothiazol-2-yl)alkyl] 1,4-dihydropyridine-3,5-dicarboxylate derivatives as calcium channel modulators” (J Med Chem, 1992).
pIC50: −log10 of the molar value.

Assays:
Oryctolagus cuniculus [1] = species on record: Oryctolagus cuniculus; experiment: Relative potency evaluated (relative potency = IC50 of compound / IC50 of nifedipine) in rabbit; assay type: functional
Oryctolagus cuniculus [2] = species on record: Oryctolagus cuniculus; experiment: Blockade of calcium-evoked contractions evaluated in depolarized rabbit aortic strips; assay type: functional; details: Aorta
Procedure, shortened: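 Male New Zealand rabbit thoracic aorta, helicoidal strips, 2.5 g preload, Krebs–bicarbonate, 37 °C, 95% O2/5% CO2, pH 7.4. After 1 h equilibration, depolarized with 35 mM K+; 1.5 mM Ca2+ added 10 min later, repeated until reproducible. Compound at increasing concentrations from 20 min before and during Ca2+ addition; responses normalized to initial tension; IC50 by Finney method.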

[3] = molecular target: T1, Voltage-dependent L-type calcium channel subunit alpha-1C (Oryctolagus cuniculus, UniProt P15381); experiment: Blockade of calcium-evoked contractions in depolarized aortic strips; assay type: functional, tissue-based, Aorta
Oryctolagus cuniculus [4] = species on record: Oryctolagus cuniculus; experiment: Relative potency was evaluated. (relative potency = IC50 of compound / IC50 of nifedipine); assay type: functional
[5] = molecular target: T1, Voltage-dependent L-type calcium channel subunit alpha-1C; experiment: Selectivity index was measured as the IC50 needed to depress the heart beat divided by IC50 needed to block [Ca2+] contractions in rabbit aortic strips; assay type: functional, tissue-based, Aorta
Oryctolagus cuniculus [6] = species on record: Oryctolagus cuniculus; experiment: Recovery of the initial contraction of rabbit aortic strips, blocked at 10e-7 M concentration.; details: Aorta
Oryctolagus cuniculus [7] = species on record: Oryctolagus cuniculus; experiment: Inhibition of electrically stimulated rabbit left atria contraction.; assay type: functional
Procedure, shortened: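 Rabbit left atria electrically driven (1 Hz, 10 ms, twice threshold voltage), equilibrated 1–1.5 h. Compounds added cumulatively (10^-10–10^-6 M), diluted from DMSO stocks into Krebs–Henseleit, final DMSO <0.1%. Isometric force recorded; IC50 from contractile force relative to initial control values, with 95% confidence limits.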

T1 sequence (P15381 whole entry): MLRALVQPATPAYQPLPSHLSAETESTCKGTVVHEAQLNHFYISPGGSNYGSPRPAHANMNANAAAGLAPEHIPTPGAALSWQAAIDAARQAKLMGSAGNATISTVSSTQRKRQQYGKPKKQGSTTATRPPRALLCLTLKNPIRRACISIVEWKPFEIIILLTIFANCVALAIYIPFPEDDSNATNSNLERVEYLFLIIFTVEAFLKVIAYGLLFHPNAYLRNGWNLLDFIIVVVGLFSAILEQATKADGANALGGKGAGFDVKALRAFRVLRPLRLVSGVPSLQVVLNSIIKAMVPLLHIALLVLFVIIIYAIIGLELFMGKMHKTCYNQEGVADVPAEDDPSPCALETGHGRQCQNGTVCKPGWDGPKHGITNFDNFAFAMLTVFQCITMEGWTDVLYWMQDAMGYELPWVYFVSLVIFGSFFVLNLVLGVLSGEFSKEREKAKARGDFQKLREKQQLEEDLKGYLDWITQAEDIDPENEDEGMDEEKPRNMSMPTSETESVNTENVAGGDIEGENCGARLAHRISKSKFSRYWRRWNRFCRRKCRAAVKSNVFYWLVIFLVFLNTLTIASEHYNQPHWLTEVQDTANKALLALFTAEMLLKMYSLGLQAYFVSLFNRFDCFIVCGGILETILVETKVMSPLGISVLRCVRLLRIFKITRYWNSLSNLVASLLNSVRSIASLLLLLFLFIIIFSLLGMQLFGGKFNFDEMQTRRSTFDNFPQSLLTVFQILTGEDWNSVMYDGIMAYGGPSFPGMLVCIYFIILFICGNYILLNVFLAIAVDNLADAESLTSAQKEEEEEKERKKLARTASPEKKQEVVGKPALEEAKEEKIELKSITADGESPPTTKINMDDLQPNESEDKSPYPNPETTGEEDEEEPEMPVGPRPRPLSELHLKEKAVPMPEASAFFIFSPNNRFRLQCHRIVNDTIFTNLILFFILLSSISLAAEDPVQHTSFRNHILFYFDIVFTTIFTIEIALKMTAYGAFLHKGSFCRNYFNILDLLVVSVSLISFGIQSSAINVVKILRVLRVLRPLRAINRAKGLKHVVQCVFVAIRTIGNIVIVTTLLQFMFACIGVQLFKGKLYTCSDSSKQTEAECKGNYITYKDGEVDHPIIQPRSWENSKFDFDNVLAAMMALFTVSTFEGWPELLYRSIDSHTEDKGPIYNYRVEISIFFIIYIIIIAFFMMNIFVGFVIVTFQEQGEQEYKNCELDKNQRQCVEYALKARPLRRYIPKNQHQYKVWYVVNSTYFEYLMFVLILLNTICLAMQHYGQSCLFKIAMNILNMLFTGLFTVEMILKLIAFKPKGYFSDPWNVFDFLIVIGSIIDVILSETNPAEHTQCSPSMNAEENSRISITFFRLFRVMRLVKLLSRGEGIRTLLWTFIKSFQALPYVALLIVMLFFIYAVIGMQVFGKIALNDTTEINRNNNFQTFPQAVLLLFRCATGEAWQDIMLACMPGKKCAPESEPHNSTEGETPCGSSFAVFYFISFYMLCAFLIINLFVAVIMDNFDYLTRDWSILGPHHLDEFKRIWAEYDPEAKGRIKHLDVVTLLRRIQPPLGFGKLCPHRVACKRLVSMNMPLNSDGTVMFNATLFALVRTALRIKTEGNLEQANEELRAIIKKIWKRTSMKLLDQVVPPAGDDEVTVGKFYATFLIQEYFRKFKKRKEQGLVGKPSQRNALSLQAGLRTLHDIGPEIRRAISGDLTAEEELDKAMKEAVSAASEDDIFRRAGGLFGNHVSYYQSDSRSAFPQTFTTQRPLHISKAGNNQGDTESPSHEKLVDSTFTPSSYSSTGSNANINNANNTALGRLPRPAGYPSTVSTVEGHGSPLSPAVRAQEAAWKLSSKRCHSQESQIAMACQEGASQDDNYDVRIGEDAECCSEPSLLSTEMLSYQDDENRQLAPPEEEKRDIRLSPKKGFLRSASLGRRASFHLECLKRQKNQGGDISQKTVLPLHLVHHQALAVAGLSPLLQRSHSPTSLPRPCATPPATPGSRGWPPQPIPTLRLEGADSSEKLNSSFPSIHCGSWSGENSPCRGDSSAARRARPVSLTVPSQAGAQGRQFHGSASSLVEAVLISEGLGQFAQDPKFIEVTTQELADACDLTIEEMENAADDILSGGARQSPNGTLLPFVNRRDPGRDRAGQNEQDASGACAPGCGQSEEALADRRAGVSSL

Compound	Relative potency (Oryctolagus cuniculus [1])	pIC50 (Oryctolagus cuniculus [2])	other results
CCO/C(O)=C1\C(C)=NC(C)=C(C(=O)OCCN2C(=O)c3ccccc3S2(=O)=O)C1c1cccc(Cl)c1Cl (stereo unspecified)	0.7	8.40	
CC1=NC(C)=C(C(=O)OCCCN2C(=O)c3ccccc3S2(=O)=O)C(c2cccc(Cl)c2Cl)/C1=C(\O)OCC1CCCCO1 (stereo unspecified)	0.7	8.40	
CC1=NC(C)=C(C(=O)OCN2C(=O)c3ccccc3S2(=O)=O)C(c2cccc([N+](=O)[O-])c2)/C1=C(\O)OC(C)(C)C (stereo unspecified)			pIC50 [3]: 8.11; Relative potency (Oryctolagus cuniculus [4]): 0.4
CC1=NC(C)=C(C(=O)OCCN2C(=O)c3ccccc3S2(=O)=O)C(c2ccccc2C(F)(F)F)/C1=C(\O)OCC1CCCCO1 (stereo unspecified)	0.1	7.59	
CCO/C(O)=C1\C(C)=NC(C)=C(C(=O)OCCCN2C(=O)c3ccccc3S2(=O)=O)C1c1ccccc1C(F)(F)F (stereo unspecified)	3.6	9.10	Selectivity index [5]: 163; Recovery (Oryctolagus cuniculus [6]): 1.2%; pIC50 (Oryctolagus cuniculus [7]): 6.91
CO/C(O)=C1\C(C)=NC(C)=C(C(=O)OCCCN2C(=O)c3ccccc3S2(=O)=O)C1c1cccc([N+](=O)[O-])c1 (stereo unspecified)	1.1	8.59	
CC1=NC(C)=C(C(=O)OCCCN2C(=O)c3ccccc3S2(=O)=O)C(c2cccc([N+](=O)[O-])c2)/C1=C(\O)OCC1CCCO1 (stereo unspecified)	0.3	7.98	
CCO/C(O)=C1\C(C)=NC(C)=C(C(=O)OCCN2C(=O)c3ccccc3S2(=O)=O)C1c1ccccc1Cl (stereo unspecified)	0.3	8.00	
COCCO/C(O)=C1\C(C)=NC(C)=C(C(=O)OCN2C(=O)c3ccccc3S2(=O)=O)C1c1cccc(Cl)c1Cl (stereo unspecified)			pIC50 [3]: 8.54; Relative potency (Oryctolagus cuniculus [4]): 1
CO/C(O)=C1\C(C)=NC(C)=C(C(=O)OCCN2C(=O)c3ccccc3S2(=O)=O)C1c1cccc(Cl)c1Cl (stereo unspecified)	0.2	7.76	
COCCO/C(O)=C1\C(C)=NC(C)=C(C(=O)OCCCN2C(=O)c3ccccc3S2(=O)=O)C1c1ccccc1Cl (stereo unspecified)	1	8.54	
CC1=NC(C)=C(C(=O)OCN2C(=O)c3ccccc3S2(=O)=O)C(c2cccc([N+](=O)[O-])c2)/C1=C(\O)OCC1CCCCO1 (stereo unspecified)			pIC50 [3]: 7.88; Relative potency (Oryctolagus cuniculus [4]): 0.2
CO/C(O)=C1\C(C)=NC(C)=C(C(=O)OCCN2C(=O)c3ccccc3S2(=O)=O)C1c1cccc([N+](=O)[O-])c1 (stereo unspecified)	0.1	7.40	
COCCO/C(O)=C1\C(C)=NC(C)=C(C(=O)OCCN2C(=O)c3ccccc3S2(=O)=O)C1c1ccccc1C(F)(F)F (stereo unspecified)	2.1	8.85	
CCO/C(O)=C1\C(C)=NC(C)=C(C(=O)OCN2C(=O)c3ccccc3S2(=O)=O)C1c1cccc([N+](=O)[O-])c1 (stereo unspecified)			pIC50 [3]: 8.48; Relative potency (Oryctolagus cuniculus [4]): 0.1
CC1=NC(C)=C(C(=O)OCCCN2C(=O)c3ccccc3S2(=O)=O)C(c2ccccc2[N+](=O)[O-])/C1=C(\O)OCC1CCCO1 (stereo unspecified)	0.4	8.17	
CCO/C(O)=C1\C(C)=NC(C)=C(C(=O)OCCCN2C(=O)c3ccccc3S2(=O)=O)C1c1ccccc1[N+](=O)[O-] (stereo unspecified)	1.1	8.59	
CCO/C(O)=C1\C(C)=NC(C)=C(C(=O)OCCCN2C(=O)c3ccccc3S2(=O)=O)C1c1ccccc1Cl (stereo unspecified)	0.7	8.41	
CC1=NC(C)=C(C(=O)OCCCN2C(=O)c3ccccc3S2(=O)=O)C(c2ccccc2[N+](=O)[O-])/C1=C(\O)OCC1CCCCO1 (stereo unspecified)	0.3	7.94	
CC1=NC(C)=C(C(=O)OCCCN2C(=O)c3ccccc3S2(=O)=O)C(c2ccccc2C(F)(F)F)/C1=C(\O)OC(C)C (stereo unspecified)	1.1	8.57	
CC1=NC(C)=C(C(=O)OCCCN2C(=O)c3ccccc3S2(=O)=O)C(c2ccccc2Cl)/C1=C(\O)OCC1CCCO1 (stereo unspecified)	0.4	8.15	
COCCO/C(O)=C1\C(C)=NC(C)=C(C(=O)OCCCN2C(=O)c3ccccc3S2(=O)=O)C1c1ccccc1C(F)(F)F (stereo unspecified)	2.1	8.85	Selectivity index [5]: 16; Recovery (Oryctolagus cuniculus [6]): 18.3%; pIC50 (Oryctolagus cuniculus [7]): 7.66
CC1=NC(C)=C(C(=O)OCN2C(=O)c3ccccc3S2(=O)=O)C(c2ccccc2[N+](=O)[O-])/C1=C(\O)OC(C)C (stereo unspecified)			pIC50 [3]: 8.85; Relative potency (Oryctolagus cuniculus [4]): 2.1
CC1=NC(C)=C(C(=O)OCCN2C(=O)c3ccccc3S2(=O)=O)C(c2ccccc2Cl)/C1=C(\O)OC(C)C (stereo unspecified)	0.9	8.51	
COCCO/C(O)=C1\C(C)=NC(C)=C(C(=O)OCCN2C(=O)c3ccccc3S2(=O)=O)C1c1cccc([N+](=O)[O-])c1 (stereo unspecified)	0.1	7.54	

Compound	Relative potency (Oryctolagus cuniculus [1])	pIC50 (Oryctolagus cuniculus [2])	other results
CO/C(O)=C1\C(C)=NC(C)=C(C(=O)OCCCN2C(=O)c3ccccc3S2(=O)=O)C1c1ccccc1Cl (stereo unspecified)	1.6	8.74	Selectivity index [5]: 77; Recovery (Oryctolagus cuniculus [6]): 6.05%; pIC50 (Oryctolagus cuniculus [7]): 6.85
COCCO/C(O)=C1\C(C)=NC(C)=C(C(=O)OCCCN2C(=O)c3ccccc3S2(=O)=O)C1c1ccccc1[N+](=O)[O-] (stereo unspecified)	1.1	8.57	
CO/C(O)=C1\C(C)=NC(C)=C(C(=O)OCN2C(=O)c3ccccc3S2(=O)=O)C1c1cccc([N+](=O)[O-])c1 (stereo unspecified)			pIC50 [3]: 7.82; Relative potency (Oryctolagus cuniculus [4]): 0.2
CCCO/C(O)=C1\C(C)=NC(C)=C(C(=O)OCN2C(=O)c3ccccc3S2(=O)=O)C1c1cccc([N+](=O)[O-])c1 (stereo unspecified)			pIC50 [3]: 7.19; Relative potency (Oryctolagus cuniculus [4]): <0.1
CC1=NC(C)=C(C(=O)OCN2C(=O)c3ccccc3S2(=O)=O)C(c2ccccc2[N+](=O)[O-])/C1=C(\O)OCC1CCCCO1 (stereo unspecified)			pIC50 [3]: 7.60; Relative potency (Oryctolagus cuniculus [4]): 0.1
COCCO/C(O)=C1\C(C)=NC(C)=C(C(=O)OCCCN2C(=O)c3ccccc3S2(=O)=O)C1c1cccc([N+](=O)[O-])c1 (stereo unspecified)	0.4	8.17	
CO/C(O)=C1\C(C)=NC(C)=C(C(=O)OCN2C(=O)c3ccccc3S2(=O)=O)C1c1cccc(Cl)c1Cl (stereo unspecified)			pIC50 [3]: 8.29; Relative potency (Oryctolagus cuniculus [4]): 0.6
CC1=NC(C)=C(C(=O)OCCN2C(=O)c3ccccc3S2(=O)=O)C(c2ccccc2Cl)/C1=C(\O)OC(C)(C)C (stereo unspecified)	0.6	8.35	
COCCO/C(O)=C1\C(C)=NC(C)=C(C(=O)OCCN2C(=O)c3ccccc3S2(=O)=O)C1c1ccccc1Cl (stereo unspecified)	0.1	7.64	Recovery (Oryctolagus cuniculus [6]): 0.5%
CO/C(O)=C1\C(C)=NC(C)=C(C(=O)OCCCN2C(=O)c3ccccc3S2(=O)=O)C1c1ccccc1[N+](=O)[O-] (stereo unspecified)	1.9	8.82	Selectivity index [5]: 80; Recovery (Oryctolagus cuniculus [6]): 18.8%; pIC50 (Oryctolagus cuniculus [7]): 6.92
CC1=NC(C)=C(C(=O)OCCN2C(=O)c3ccccc3S2(=O)=O)C(c2ccccc2Cl)/C1=C(\O)OCC1CCCO1 (stereo unspecified)	0.8	8.46	
CC1=NC(C)=C(C(=O)OCCN2C(=O)c3ccccc3S2(=O)=O)C(c2ccccc2[N+](=O)[O-])/C1=C(\O)OC(C)(C)C (stereo unspecified)	4.1	9.15	Selectivity index [5]: 41; Recovery (Oryctolagus cuniculus [6]): 0.2%; pIC50 (Oryctolagus cuniculus [7]): 7.55
CC1=NC(C)=C(C(=O)OCCCN2C(=O)c3ccccc3S2(=O)=O)C(c2cccc(Cl)c2Cl)/C1=C(\O)OC(C)(C)C (stereo unspecified)	0.2	8.51	
CC1=NC(C)=C(C(=O)OCCCN2C(=O)c3ccccc3S2(=O)=O)C(c2ccccc2C(F)(F)F)/C1=C(\O)OCC1CCCO1 (stereo unspecified)	0.8	8.43	
COCCO/C(O)=C1\C(C)=NC(C)=C(C(=O)OCCN2C(=O)c3ccccc3S2(=O)=O)C1c1cccc(Cl)c1Cl (stereo unspecified)	0.4	8.15	
CCO/C(O)=C1\C(C)=NC(C)=C(C(=O)OCCN2C(=O)c3ccccc3S2(=O)=O)C1c1cccc([N+](=O)[O-])c1 (stereo unspecified)	1.1	8.59	
CC1=NC(C)=C(C(=O)OCCCN2C(=O)c3ccccc3S2(=O)=O)C(c2cccc([N+](=O)[O-])c2)/C1=C(\O)OC(C)C (stereo unspecified)	2.9	9.00	Selectivity index [5]: 205; Recovery (Oryctolagus cuniculus [6]): 1.6%; pIC50 (Oryctolagus cuniculus [7]): 6.68
CO/C(O)=C1\C(C)=NC(C)=C(C(=O)OCN2C(=O)c3ccccc3S2(=O)=O)C1c1ccccc1[N+](=O)[O-] (stereo unspecified)			pIC50 [3]: 7.51; Relative potency (Oryctolagus cuniculus [4]): 0.1
CC1=NC(C)=C(C(=O)OCCN2C(=O)c3ccccc3S2(=O)=O)C(c2ccccc2C(F)(F)F)/C1=C(\O)OCC1CCCO1 (stereo unspecified)	1.2	8.60	
CC1=NC(C)=C(C(=O)OCN2C(=O)c3ccccc3S2(=O)=O)C(c2ccccc2C(F)(F)F)/C1=C(\O)OCC1CCCCO1 (stereo unspecified)			pIC50 [3]: 8.44; Relative potency (Oryctolagus cuniculus [4]): 0.8
CC1=NC(C)=C(C(=O)OCCCN2C(=O)c3ccccc3S2(=O)=O)C(c2ccccc2Cl)/C1=C(\O)OCC1CCCCO1 (stereo unspecified)	0.4	8.15	
CCO/C(O)=C1\C(C)=NC(C)=C(C(=O)OCCCN2C(=O)c3ccccc3S2(=O)=O)C1c1cccc([N+](=O)[O-])c1 (stereo unspecified)	1.5	8.72	
CC1=NC(C)=C(C(=O)OCCCN2C(=O)c3ccccc3S2(=O)=O)C(c2ccccc2Cl)/C1=C(\O)OC(C)C (stereo unspecified)	2.2	8.89	Selectivity index [5]: 37; pIC50 (Oryctolagus cuniculus [7]): 7.32
CC1=NC(C)=C(C(=O)OCCN2C(=O)c3ccccc3S2(=O)=O)C(c2cccc(Cl)c2Cl)/C1=C(\O)OCC1CCCO1 (stereo unspecified)	1.4	8.68	
CC1=NC(C)=C(C(=O)OCCN2C(=O)c3ccccc3S2(=O)=O)C(c2cccc(Cl)c2Cl)/C1=C(\O)OCC1CCCCO1 (stereo unspecified)	0.3	7.95	
